What was measured:
[1] = In vitro Inhibition on growth of human Hep 2 laryngeal carcinoma cell line; assay type: functional
Outline: (§1)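 Monolayer cultures in DMEM with 10% FBS, 2 mM L-glutamine, penicillin/streptomycin, 37 °C, 5% CO2. Cells plated on day 0 at densities set by doubling time (1 × 10⁴/mL HeLa, Hep-2, MiaPaCa-2, SW 620; 2 × 10⁴/mL MCF-7; 3 × 10⁴/mL WI 38). Compound added at five 10-fold dilutions (10^-8 to 10^-4 mol/L) for 72 h. MTT read at 570 nm, converted to percentage growth versus time-zero and untreated controls. Quadruplicate points, three experiments. IC50 by linear regression.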

[2] = tested on: SW-620; experiment: In vitro Inhibition on growth of human SW 620 colon carcinoma cell line; assay type: functional, cell-based; outline: as §1
[3] = tested on: HeLa; experiment: In vitro Inhibition on growth of human HeLa cervical carcinoma cell line; assay type: functional, cell-based; outline: as §1
[4] = In vitro Inhibition on growth of human WI 38 diploid fibroblast cell line; assay type: functional, cell-based; outline: as §1
[5] = tested on: MIA PaCa-2; experiment: In vitro Inhibition on growth of human MiaPaCa-2 pancreatic carcinoma cell line; assay type: functional, cell-based; outline: as §1
[6] = tested on: MCF7; experiment: In vitro Inhibition on growth of human MCF 7 breast carcinoma cell line; assay type: functional, cell-based; outline: as §1
[7] = tested on: MIA PaCa-2; experiment: Percentage of apoptosis induced by compound in MiaPaCa-2 cell line at 5 uM concentration after 72 h; assay type: functional, Homo sapiens
Outline: (§2)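 Annexin-V assay after 72 h exposure to 5 or 10 µM. Cells washed with PBS, pelleted, and stained with Annexin-V-fluorescein plus propidium iodide in Hepes buffer. Scored by fluorescence microscopy: Annexin-V-positive cells counted as apoptotic, Annexin-V/PI double-positive as necrotic. Apoptotic fraction given as percentage of total cells.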

[8] = tested on: HeLa; experiment: Percentage of apoptosis induced by compound in HeLa cell line after at 5 uM concentration 72 h; assay type: functional, Homo sapiens; outline: as §2
[9] = tested on: HeLa; experiment: Percentage of apoptosis induced by compound in HeLa cell line after at 10 uM concentration 72 h; assay type: functional, Homo sapiens; outline: as §2
[10] = tested on: SW-620; experiment: Percentage of apoptosis induced by compound in SW 620 cell line at 10 uM concentration after 72 h; assay type: functional, Homo sapiens; outline: as §2
[11] = tested on: SW-620; experiment: Percentage of apoptosis induced by compound in SW 620 cell line at 5 uM concentration after 72 h; assay type: functional, Homo sapiens; outline: as §2
[12] = tested on: MIA PaCa-2; experiment: Percentage of apoptosis induced by compound in MiaPaCa-2 cell line at 10 uM concentration after 72 h; assay type: functional, Homo sapiens; outline: as §2

Row | SMILES | IC50 [1] [µM] | IC50 [2] [µM] | IC50 [3] [µM] | IC50 [4] [µM] | IC50 [5] [µM] | IC50 [6] [µM] | Apoptosis [7] [%] | Apoptosis [8] [%] | Apoptosis [9] [%] | Apoptosis [10] [%] | Apoptosis [11] [%] | Apoptosis [12] [%]
1 | CC(C)/N=C(/N)c1ccc2c(Cl)c(C(=O)Nc3ccc(Br)cc3)sc2c1 | 3.14 | 4.18 | 3.05 | 3.64 | 2.54 | 2.62 |  |  |  |  |  | 
2 | Cc1ccc(NC(=O)c2sc3cc(/C(N)=N\C(C)C)ccc3c2Cl)cc1 | 2.96 | 3.54 | 2.35 | 2.03 | 5.11 | 7.26 |  |  |  |  |  | 
3 | N#Cc1ccc2c(Cl)c(C(=O)Nc3ccc(Br)cc3)sc2c1 | > 100 | > 100 | > 100 | 5.99 | > 100 | > 100 |  |  |  |  |  | 
4 | Cc1ccc2c(Cl)c(C(=O)Nc3ccc(/C(N)=N\C(C)C)cc3)sc2c1 | 3.94 | 3.53 | 3 | 3.3 | 4.44 | 3.49 |  |  |  |  |  | 
5 | CC(C)/N=C(/N)c1ccc2nc(O)c3sc4cc(C#N)ccc4c3c2c1 | ≥ 100 | > 100 | 6.14 | ≥ 100 | 42.1 | > 100 |  |  |  |  |  | 
6 | COC(=O)c1ccc2c(Cl)c(C(=O)Nc3ccccc3)sc2c1 | > 100 | 95.5 | > 100 | 53.6 | > 100 | > 100 |  |  |  |  |  | 
7 | COc1ccc2c(Cl)c(C(=O)Nc3ccc(C(=N)NC(C)C)cc3)sc2c1 | 2.55 | 3.86 | 2.7 | 4.01 | 4.67 | 3.7 |  |  |  |  |  | 
8 | CC(C)/N=C(/N)c1ccc2nc(O)c3sc4cc(Br)ccc4c3c2c1 | 6.95 | 6.84 | 1.7 | 19 | 3.71 | 5.78 |  |  |  |  |  | 
9 | COC(=O)c1ccc2c(c1)sc1c(O)nc3ccc(C(=N)NC(C)C)cc3c12 | 45.9 | 48.8 | 4.79 | > 100 | 5.64 | 65.1 | 4 | 12 | 17 | 9 | 7 | 13
10 | COC(=O)c1ccc(NC(=O)c2sc3cc(C#N)ccc3c2Cl)cc1 | 59.1 | 4.62 | 24.1 | 2.71 | > 100 | > 100 | 3 | 6 | 52 | 71 | 6 | 9
11 | CC(C)/N=C(/N)c1ccc2nc(O)c3sc4ccccc4c3c2c1 | 16.6 | 32.2 | 25.3 | ≥ 100 | 7.3 | 1.36 | 4 | 9 | 11 | 13 | 9 | 11
12 | CC(C)/N=C(/N)c1ccc(NC(=O)c2sc3cc(C#N)ccc3c2Cl)cc1 | 21 | 8.02 | 22.2 | 25.1 | 8.72 | 23.9 |  |  |  |  |  | 
13 | CC(C)/N=C(/N)c1ccc2c(Cl)c(C(=O)Nc3ccccc3)sc2c1 | 23.8 | 4.57 | 4.26 | 4.7 | 7.23 | 1.27 |  |  |  |  |  | 
14 | CC(C)/N=C(/N)c1ccc2c(c1)sc1c(O)nc3ccc(/C(N)=N\C(C)C)cc3c12 | > 100 | ≥ 100 | 31.6 | ≥ 100 | 86.9 | 78.5 |  |  |  |  |  | 
15 | COc1ccc(NC(=O)c2sc3cc(C#N)ccc3c2Cl)cc1 | 48.4 | > 100 | 40.4 | 23.4 | 90.9 | 17.6 |  |  |  |  |  | 
16 | COc1ccc(NC(=O)c2sc3cc(C(=N)NC(C)C)ccc3c2Cl)cc1 | 9.7 | 8.24 | 5.83 | 29.8 | 22.5 | 17.4 |  |  |  |  |  | 

Row | SMILES | IC50 [1] [µM] | IC50 [2] [µM] | IC50 [3] [µM] | IC50 [4] [µM] | IC50 [5] [µM] | IC50 [6] [µM] | Apoptosis [7] [%] | Apoptosis [8] [%] | Apoptosis [9] [%] | Apoptosis [10] [%] | Apoptosis [11] [%] | Apoptosis [12] [%]
17 | CC(C)/N=C(/N)c1ccc(NC(=O)c2sc3cc(/C(N)=N\C(C)C)ccc3c2Cl)cc1 | 67.3 | > 100 | 25.6 | 86.9 | 75.9 | 15.6 |  |  |  |  |  | 
18 | COC(=O)c1ccc2nc(O)c3sc4cc(C(=N)NC(C)C)ccc4c3c2c1 | 97 | 8.11 | 15.8 | 5.33 | 6.93 | 5.56 | 6 | 13 | 15 | 7 | 6 | 14
19 | COC(=O)c1ccc(NC(=O)c2sc3ccccc3c2Cl)cc1 | > 100 | > 100 | > 100 | 44.3 | > 100 | > 100 |  |  |  |  |  | 
20 | Cc1ccc2c(c1)sc1c(O)nc3ccc(/C(N)=N\C(C)C)cc3c12 | 8.59 | 7.57 | 4.3 | 18.7 | 5.98 | 5.4 | 3 | 6 | 8 | 16 | 15 | 17
21 | COC(=O)c1ccc(NC(=O)c2sc3cc(C(=N)NC(C)C)ccc3c2Cl)cc1 | 8.16 | 3.6 | 5.65 | 6.9 | 7.1 | 2.36 |  |  |  |  |  | 
22 | CC(C)/N=C(/N)c1ccc(NC(=O)c2sc3ccccc3c2Cl)cc1 | 15.3 | 27.8 | 12.9 | 36.4 | 6.99 | 1.97 |  |  |  |  |  | 
23 | CC(C)/N=C(/N)c1ccc2c(c1)sc1c(O)nc3ccccc3c12 | 20.9 | 3.76 | 49.2 | 37.4 | 18 | 21.3 |  |  |  |  |  | 
24 | N#Cc1ccc(NC(=O)c2sc3ccccc3c2Cl)cc1 | 6.5 | > 100 | 0.86 | 8.12 | > 100 | 100 |  |  |  |  |  | 
25 | COc1ccc2c(c1)sc1c(O)nc3ccc(C(=N)NC(C)C)cc3c12 | 34.7 | 20.6 | 2.34 | 40.6 | 6.73 | 38 |  |  |  |  |  | 
26 | N#Cc1ccc2c(Cl)c(C(=O)Nc3ccccc3)sc2c1 | 0.69 | ≥ 100 | 0.35 | ≥ 100 | > 100 | 84.9 |  |  |  |  |  | 
27 | CC(C)/N=C(/N)c1ccc(NC(=O)c2sc3cc(Br)ccc3c2Cl)cc1 | 2.37 | 3.93 | 2.15 | 2.99 | 3.51 | 2.54 |  |  |  |  |  | 
28 | Cc1ccc2nc(O)c3sc4cc(/C(N)=N\C(C)C)ccc4c3c2c1 | 8.51 | 22.7 | 6.43 | 19.1 | 6.67 | 5.58 |  |  |  |  |  | 
29 | Cc1ccc(NC(=O)c2sc3cc(C#N)ccc3c2Cl)cc1 | > 100 | > 100 | > 100 | 0.75 | > 100 | > 100 |  |  |  |  |  | 
30 | CC(C)/N=C(/N)c1ccc2c(c1)sc1c(O)nc3ccc(Br)cc3c12 | 9.79 | 13.2 | 8.92 | 3.88 | 7.99 | 6.28 | 3 | 10 | 15 | 13 | 9 | 11
31 | COC(=O)c1ccc2c(Cl)c(C(=O)Nc3ccc(C(=N)NC(C)C)cc3)sc2c1 | 5.37 | 3.67 | 2.24 | 2.85 | 3.49 | 1.23 |  |  |  |  |  | 
